# High-throughput results: PubChem, several laboratories
# Sampled rows, rich in hits. Any-hit rate of the full collection: about 1.7%.
# CSN deneddyl inh – CSN deneddylation inhibition. inhibition, % at 12.5 µM. Q92905. AID 651999. Purified CSN, SCF-Nedd8-OG deneddylation, fluorescence polarization. actives 0.38% (n = 360,000);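 active means pattern-corrected inhibition above about 35%, with an unprinted fluorescence ratio check between 0.5 and 1.5, limit read from the data, passing the limit was not always enough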;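 further: 0% = enzyme with substrate and 100% = substrate without enzyme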
#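 assay system = purified human Csn5 enzyme expressed in HEK293T cells | amount = 0.24 nM enzyme | buffer or medium = Tris/NaCl/DTT buffer, pH 7.5 | reagent = 10 nM SCFSkp2-Nedd8OG | compound = one concentration, 12.5 µM, 0.25% DMSO | times = 90 min reaction at room temperature | signal = FP | read-out basis = % inhibition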
# IDE act – boosts human insulin-degrading enzyme activity in HEK cells | FAbeta-B cleavage, fluorescence polarization; 0% vehicle, 100% cell-free pure enzyme wells | activation, % at 5.96 µM | actives 0.073% (n = 340,000) | AID 493087;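 active means activation above the mean of all tested compounds plus 3 SD, set per screening campaign, cut at about 17% in these data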
# IDE cell inh – inhibits human insulin-degrading enzyme in HEK cells; actives 0.41% (n = 320,000); inhibition, % at 5.59 µM; P14735; FAbetaB cleavage, fluorescence polarization;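 active means percent inhibition above the average of all tested compounds plus 3 SD, set per screening campaign, cut at about 16% in these data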;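 further: IDE supplied by intact live HEK cells; FP after avidin binding of uncleaved biotin substrate so inhibition keeps polarization high; 0% = DMSO wells and 100% = 60 µM reference IDE inhibitor Ii1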
# TPT1 inh – inhibitors of Candida albicans tRNA 2'-phosphotransferase TPT1; actives 0.81% (n = 300,000); recombinant caTPT1, FP RNA substrate dephosphorylation; inhibition, % at 5 µM; AID 1962;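 active means inhibition above the mean of all tested compounds plus 3 SD, set per screening campaign, cut at about 24% in these data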;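 further: plate controls were DMSO alone for no effect and ferristatin control at 100 nM for full effect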
# HNF4A DNA FP – change in binding of human HNF4 alpha to DNA. activity change, % at 10 µM. P41235. actives 0.3% (n = 360,000). AID 1224865. HNF4a-FITC DNA binding, fluorescence polarization, 1 h; in the data active means activity change above about 30%, passing the limit was not always enough
# Rpn11 block – inhibitors of human proteasome Rpn11 | O00487 | human 26S proteasome, Ub4-pepOG fluorescence polarization; 20S core pre-blocked with epoxomicin | inhibition, % at 20 µM | actives 0.59% (n = 360,000);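 active means inhibition at 20 µM, scaled to each plate's controls, above about 33%, limit read from the data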
# Target sequence (O00487 whole entry, looked up): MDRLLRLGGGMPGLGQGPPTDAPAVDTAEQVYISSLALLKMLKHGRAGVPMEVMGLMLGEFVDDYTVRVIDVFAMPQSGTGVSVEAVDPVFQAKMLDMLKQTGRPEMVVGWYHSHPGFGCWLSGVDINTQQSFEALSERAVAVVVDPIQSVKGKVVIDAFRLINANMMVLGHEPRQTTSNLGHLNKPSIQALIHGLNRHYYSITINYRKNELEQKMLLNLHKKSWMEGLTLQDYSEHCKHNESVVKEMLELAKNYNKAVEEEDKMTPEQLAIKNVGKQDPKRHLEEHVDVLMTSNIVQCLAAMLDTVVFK
# TPT1 inh confirm – confirmation of Candida albicans TPT1 inhibitors; AID 2149; inhibition, % at 5 µM; recombinant caTPT1, fluorescence polarization, RNase T1 coupled; shares compounds with TPT1 inh; actives 74% (n = 2,400);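 active means inhibition above the primary screen limit, the mean inhibition of all tested compounds plus 3 SD, cut at about 25% in these data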
# RNase T1 counter – counter-screen for TPT1 inhibitors: inhibitors of Aspergillus oryzae RNase T1. shares compounds with TPT1 inh. RNase T1 cleavage, fluorescence polarization, 1536-well. inhibition, % at 5 µM. actives 83% (n = 2,400). AID 2153;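 active means inhibition above the solvent-only control well mean plus 3 SD, limit set per screening run, cut at about 23% in these data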;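 further: plate controls were DMSO wells with enzyme for no effect and wells without RNase T1 for full effect; inhibitors block cleavage so intact labeled substrate keeps polarization high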
# Target sequence (P00651 whole entry, looked up): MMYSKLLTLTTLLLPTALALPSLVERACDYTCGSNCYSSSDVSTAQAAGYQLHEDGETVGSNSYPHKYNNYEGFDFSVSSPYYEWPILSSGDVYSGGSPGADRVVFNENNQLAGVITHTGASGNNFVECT
# The depositor's hits bear a star; x = not tested or not shown.
SMILES,CSN deneddyl inh,IDE act,IDE cell inh,TPT1 inh,HNF4A DNA FP,Rpn11 block,TPT1 inh confirm,RNase T1 counter
COc1ccc(S(=O)(=O)NCc2cccnc2)cc1,-1,6,0,5,1,-3,x,x
COC(=O)[C@]12CCCCC=C1N(CCC1=CCCCC1)C(=O)[C@H](CC(=O)NCc1ccccc1)C2,2,x,x,x,1,x,x,x
O=C(Nc1ccccc1Cl)N1CCN(c2ccc3nnc(-c4ccccc4)n3n2)CC1,1,-14,8,-7,0,2,x,x
Cc1cccc(OCC(=O)NNC(=O)CSc2ncc(C#N)c(N)n2)c1,3,6,1,1,5,-6,x,x
Cn1cc(/C=C2\SC(=S)N(NC(=O)c3ccccc3Cl)C2=O)c2ccccc21,25,-21,11,76*,82,-35,176*,162*
Oc1ccc2ccccc2c1-c1sc(Nc2ccccc2)n[n+]1-c1ccc(F)cc1,-72,2,-2,29*,-68,-31,-12,3
O=C(O)Cc1sc(Nc2ccccc2)nc1-c1cccs1,51*,-3,-1,42*,45*,x,36*,46*
Oc1ccc2ccccc2c1C=Nc1ccc(N2CCOCC2)cc1,x,x,0,76*,x,x,67*,86*
O=C1c2ccccc2-c2cccc(NS(=O)(=O)c3ccc(C(F)(F)F)cc3)c21,35,-21,8,42*,18,x,47*,55*
COc1cc(/C=C2/C(=O)NN(c3ccc(F)cc3)C2=O)cc(Cl)c1O,14,-1,3,40*,6,32,80*,99*
CCCn1c(NC(=O)c2ccco2)nc2ccccc21,1,1,-3,-2,-4,-4,x,x
O=C1N(Cc2cccc(Cl)c2)C[C@@H]2C[C@@H](c3c[nH]c4ccccc34)N3CCC[C@@]123,49*,1,5,26*,85*,x,30*,40*
CCOC(=O)C1(C)CCCCCN1C(=O)c1ccc(OC)cc1 (stereo not given),-4,x,x,x,2,3,x,x
O=S(=O)(c1ccc(N=C2NN=C(c3cc(F)ccc3F)CS2)cc1)N1CCOCC1,3,x,x,x,3,14,x,x
Nc1ccc(Nc2ccncc2)cc1,-4,x,x,x,4,2,x,x
CC(=O)NC1=NC(=O)/C(=C/c2cn(C(C)=O)nc2-c2ccccc2)S1,11,-4,20*,31*,16,40,35*,47*
CN(C)CCNc1ncnc2c1sc1nc(-c3ccccc3)c3c(c12)CCCC3,6,32*,1,4,22,11,x,x
COc1ccc(CN(C)C(=O)/C=C/[C@H]2O[C@@H](n3cc(C)c(=O)[nH]c3=O)C[C@@H]2O)cc1OC,1,x,x,x,4,-7,x,x
Cc1ccc(C(=O)NN2C(=O)/C(=C/c3cn(C)c4ccccc34)SC2=S)cc1,22,-18,3,160*,75,-80,80*,86*
CC1C/C(=C/c2ccco2)C(=O)/C(=C/c2ccco2)C1 (stereo not given),x,x,3,61*,x,x,62*,71*
CCOC(=O)COc1ccc(S(=O)(=O)N2CCN(c3ccccc3F)CC2)cc1,5,-1,-4,109*,1,1,7,10
c1coc(CNc2c3c(nc4ccccc24)CCC3)c1,8,2,3,26*,-13,-35,24*,35*
CCOC(=O)c1c(-c2ccc(OC)cc2)csc1/N=C/C1C(=O)CCCC1=O,9,-1,1,172*,4,32,25*,36*
O=C1NCCc2onc(-c3ccc(Br)cc3)c21,2,x,x,x,-1,-3,x,x
O=C(Nc1ccc2c(c1)OCCO2)C(c1cc2ccccc2o1)N1CCN(C/C=C/c2ccccc2)CC1 (stereo not given),2,x,x,x,6,32,x,x
SMILES,CSN deneddyl inh,IDE act,IDE cell inh,TPT1 inh,HNF4A DNA FP,Rpn11 block,TPT1 inh confirm,RNase T1 counter
COc1ccc(-c2ccc(-c3noc(-c4cccs4)n3)c(OC)n2)cc1,10,6,-6,26*,25,x,28*,39*
Cc1[nH]c2ccccc2c1/C=N/n1cnnc1,-1,-6,-3,1,2,-3,x,x
COc1ccc(C(C(=O)Nc2ccc3c(c2)OCCO3)n2c(=O)c(-c3ccco3)nc3ccccc32)cc1 (stereo not given),11,x,x,x,13,x,x,x
NNC(=O)c1ccc(CSc2cccc3cccnc23)cc1,-3,2,3,0,0,3,x,x
O=C1CCC(=O)N1c1ccc(-c2nc3ccccc3s2)cc1,3,5,-4,52*,5,18,11,18
Cc1ccc(-c2cc(-c3ccco3)c3c(N)c(C(=O)NN)oc3n2)cc1,-4,-1,-2,72*,11,18,35*,43*
Cc1ccc(S(=O)(=O)N2[C@@H](Cc3ccccc3)CO[C@H]2CC(=O)c2cccc3ccccc23)cc1,0,x,x,x,-2,x,x,x
CSc1nnc(N2C(=O)C(O)=C(C(=O)c3ccco3)C2c2ccc(F)cc2)s1 (stereo not given),0,-1,15,-4,-27,-41,x,x
CCCCNc1c(-c2ccc(-c3ccc(C(C)=O)cc3)c(OC)c2)nc2cnccn12,1,-6,-2,26*,12,7,52*,63*
COc1ccccc1N1C(=O)C2C(C(=O)c3ccccc3)=NN(c3ccc(Br)cc3)C2C1=O (stereo not given),24,x,3,35*,32,22,27*,41*
COc1cccc(-n2nc3c(-n4ncc(C#N)c4N)nnc(C)c3c2C)c1,58*,0,1,1,6,7,x,x
COc1cc(/C=C2/C(=O)ON=C2C)cc(Cl)c1O,7,-9,-1,42*,1,24,101*,113*
CN(C)c1ccc(C(=O)c2ccccc2)cc1,0,4,-4,48*,-4,-1,8,13
CC(/C=C/c1ccccc1)=N\Nc1nc2c(c(=O)[nH]c(=O)n2C)n1CCO,x,x,3,-2,x,x,x,x
